Measurements as given in ChEMBL document CHEMBL4689842, “EUbOPEN Chemogenomics Library wave 1” (2021).
Where “and” joins values, the source holds several entries; their conditions need not be identical. Identical values can stand only once.

System: HEK-293T
Assay: Multiplex assay against HEK293T;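 as to Population Tubulin-Different-Phenotype (%): share of the cells with healthy nuclei that show this phenotype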
Assay type: toxicity, cell-based
Conditions: human
In short: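 At seeding, live cells were stained with Hoechst33342, BioTracker Green Microtubule Cytoskeleton Dye, MitoTracker Red and Annexin V Alexa Fluor 680. After compound addition they were imaged on a CQ1 microscope at 37°C and 5% CO2, and CellPathfinder machine-learning gating sorted them into Hoechst high-intensity objects or normal cells, with normal cells further split into healthy, pyknosed or fragmented nuclei and pyknosed cells into mitotic or apoptotic. Tubulin, mitochondrial-mass and membrane-permeability phenotypes are given as per cents of cells with healthy nuclei.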

[1] = 12 h, 10 µM, compound concentration 10 uM, replicate 1
[2] = 12 h, 10 µM, compound concentration 10 uM, replicate 2
[3] = 24 h, 10 µM, compound concentration 10 uM, replicate 1
[4] = 24 h, 10 µM, compound concentration 10 uM, replicate 2
[5] = 12 h, 1 µM, compound concentration 1 uM, replicate 1
[6] = 12 h, 1 µM, compound concentration 1 uM, replicate 2
[7] = 24 h, 1 µM, compound concentration 1 uM, replicate 1
[8] = 24 h, 1 µM, compound concentration 1 uM, replicate 2
[9] = 48 h, 1 µM, compound concentration 1 uM, replicate 1
[10] = 48 h, 1 µM, compound concentration 1 uM, replicate 2
[11] = 48 h, 10 µM, compound concentration 10 uM, replicate 1
[12] = 48 h, 10 µM, compound concentration 10 uM, replicate 2

Question: For CNCc1ccccc1-c1csc([C@@H](C)Nc2nc(C)nc3cc(OC)c(OC)cc23)c1 [BAY-293], which “Population Apoptotic (%)” value [1] is on record?
Answer: The value was 19% and 47%.

Question: And the “Population Fragmented Nuclei (%)” value [1]?
Answer: Its value is 20% and 21%.

Question: And the “Population Healthy Nuclei (%)” value [1]?
Answer: Its value is 45% and 17%.

Question: And the “Population Hoechst High Intensity Objects (%)” value [1]?
Answer: The value was 16% and 22%.

Question: What about the “Population Membrane Permeable-Phenotype (%)” value [1] of the same compound?
Answer: The value was 29% and 15%.

Question: And the “Population Mitochondria Different-Phenotype (%)” value [1]?
Answer: The value was 18% and 54%.

Question: And the “Population Mitotic Cells (%)” value [1]?
Answer: The value was 80% and 52%.

Question: And the “Population Normal (%)” value [1]?
Answer: The value was 83% and 77%.

Question: And the “Population Pyknosed Nuclei (%)” value [1]?
Answer: Its value is 34% and 61%.

Question: And the “Population Tubulin-Different-Phenotype (%)” value [1]?
Answer: The value was 80% and 65%.

Question: And the “Total Cell Count” value [1]?
Answer: Its value is 581 and 619.

Question: And the “Population Fragmented Nuclei (%)” value [2]?
Answer: The value was 5% and 2%.

Question: What about the “Population Healthy Nuclei (%)” value [2] of the same compound?
Answer: The value was 80% and 57%.

Question: What about the “Population Hoechst High Intensity Objects (%)” value [2] of the same compound?
Answer: Its value is 3% and 9%.

Question: What about the “Population Membrane Permeable-Phenotype (%)” value [2] of the same compound?
Answer: Its value is 7%.

Question: And the “Population Mitotic Cells (%)” value [2]?
Answer: The value was 91% and 65%.

Question: And the “Population Normal (%)” value [2]?
Answer: Its value is 96% and 90%.

Question: What about the “Population Pyknosed Nuclei (%)” value [2] of the same compound?
Answer: Its value is 14% and 40%.

Question: And the “Population Tubulin-Different-Phenotype (%)” value [2]?
Answer: The value was 95% and 92%.

Question: What about the “Total Cell Count” value [2] of the same compound?
Answer: The value was 1447 and 918.

Question: What about the “Population Apoptotic (%)” value [3] of the same compound?
Answer: The value was 55% and 23%.

Question: And the “Population Fragmented Nuclei (%)” value [3]?
Answer: Its value is 28% and 17%.

Question: And the “Population Hoechst High Intensity Objects (%)” value [3]?
Answer: The value was 25% and 13%.

Question: What about the “Population Membrane Permeable-Phenotype (%)” value [3] of the same compound?
Answer: Its value is 17% and 36%.

Question: What about the “Population Mitochondria Different-Phenotype (%)” value [3] of the same compound?
Answer: The value was 45% and 16%.

Question: And the “Population Mitotic Cells (%)” value [3]?
Answer: The value was 44% and 76%.

Question: What about the “Population Normal (%)” value [3] of the same compound?
Answer: Its value is 74% and 86%.

Question: And the “Population Tubulin-Different-Phenotype (%)” value [3]?
Answer: The value was 59% and 89%.

Question: And the “Total Cell Count” value [3]?
Answer: The value was 668 and 627.

Question: And the “Population Fragmented Nuclei (%)” value [4]?
Answer: The value was 5% and 15%.

Question: And the “Population Healthy Nuclei (%)” value [4]?
Answer: The value was 46% and 79%.

Question: And the “Population Mitotic Cells (%)” value [4]?
Answer: The value was 53% and 94%.

Question: What about the “Population Normal (%)” value [4] of the same compound?
Answer: Its value is 89% and 96%.

Question: And the “Population Tubulin-Different-Phenotype (%)” value [4]?
Answer: Its value is 73% and 82%.

Question: And the “Total Cell Count” value [4]?
Answer: Its value is 918 and 2344.

Question: What does the source list for CC1=C(C(=O)Nc2cc3cn[nH]c3cc2F)C(c2ccc(C(F)(F)F)cc2)CC(=O)N1 (stereo not given)?
Answer: Population Apoptotic (%) [5]: 47%; Population Fragmented Nuclei (%) [5]: 13%; Population Healthy Nuclei (%) [5]: 43%; Population Hoechst High Intensity Objects (%) [5]: 7%; Population Membrane Permeable-Phenotype (%) [5]: 3%; Population Mitochondria Different-Phenotype (%) [5]: 63%; Population Mitotic Cells (%) [5]: 52%; Population Normal (%) [5]: 92%; Population Pyknosed Nuclei (%) [5]: 42%; Population Tubulin-Different-Phenotype (%) [5]: 29%; Total Cell Count [5]: 402; Population Apoptotic (%) [6]: 6%; Population Fragmented Nuclei (%) [6]: 12%; Population Healthy Nuclei (%) [6]: 46%; Population Hoechst High Intensity Objects (%) [6]: 2%; Population Membrane Permeable-Phenotype (%) [6]: 12%; Population Mitochondria Different-Phenotype (%) [6]: 12%; Population Mitotic Cells (%) [6]: 93%; Population Normal (%) [6]: 97%; Population Pyknosed Nuclei (%) [6]: 40%; Population Tubulin-Different-Phenotype (%) [6]: 14%; Total Cell Count [6]: 235; Population Apoptotic (%) [1]: 38%; Population Fragmented Nuclei (%) [1]: 12%; Population Healthy Nuclei (%) [1]: 41%; Population Hoechst High Intensity Objects (%) [1]: 10%; Population Membrane Permeable-Phenotype (%) [1]: 5%; Population Mitochondria Different-Phenotype (%) [1]: 64%; Population Mitotic Cells (%) [1]: 61%; Population Normal (%) [1]: 89%; Population Pyknosed Nuclei (%) [1]: 45%; Population Tubulin-Different-Phenotype (%) [1]: 36%; Total Cell Count [1]: 236; Population Apoptotic (%) [2]: 16%; Population Fragmented Nuclei (%) [2]: 10%; Population Healthy Nuclei (%) [2]: 37%; Population Hoechst High Intensity Objects (%) [2]: 5%; Population Membrane Permeable-Phenotype (%) [2]: 11%; Population Mitochondria Different-Phenotype (%) [2]: 24%; Population Mitotic Cells (%) [2]: 83%; Population Normal (%) [2]: 95%; Population Pyknosed Nuclei (%) [2]: 52%; Population Tubulin-Different-Phenotype (%) [2]: 34%; Total Cell Count [2]: 240; Population Apoptotic (%) [7]: 41%; Population Fragmented Nuclei (%) [7]: 11%; Population Healthy Nuclei (%) [7]: 41%; Population Hoechst High Intensity Objects (%) [7]: 12%; Population Membrane Permeable-Phenotype (%) [7]: 3%; Population Mitochondria Different-Phenotype (%) [7]: 46%; Population Mitotic Cells (%) [7]: 58%; Population Normal (%) [7]: 87%; Population Pyknosed Nuclei (%) [7]: 47%; Population Tubulin-Different-Phenotype (%) [7]: 29%; Total Cell Count [7]: 443; Population Apoptotic (%) [8]: 12%; Population Healthy Nuclei (%) [8]: 63%; Population Hoechst High Intensity Objects (%) [8]: 1%; Population Membrane Permeable-Phenotype (%) [8]: 14%; Population Mitochondria Different-Phenotype (%) [8]: 8%; Population Mitotic Cells (%) [8]: 87%; Population Normal (%) [8]: 98%; Population Pyknosed Nuclei (%) [8]: 25%; Population Tubulin-Different-Phenotype (%) [8]: 17%; Total Cell Count [8]: 274; Population Apoptotic (%) [3]: 42%; Population Fragmented Nuclei (%) [3]: 15%; Population Healthy Nuclei (%) [3]: 41%; Population Hoechst High Intensity Objects (%) [3]: 10%; Population Membrane Permeable-Phenotype (%) [3]: 6%; Population Mitochondria Different-Phenotype (%) [3]: 61%; Population Mitotic Cells (%) [3]: 57%; Population Normal (%) [3]: 89%; Population Pyknosed Nuclei (%) [3]: 42%; Population Tubulin-Different-Phenotype (%) [3]: 41%; Total Cell Count [3]: 229; Population Apoptotic (%) [4]: 26%; Population Fragmented Nuclei (%) [4]: 11%; Population Healthy Nuclei (%) [4]: 61%; Population Hoechst High Intensity Objects (%) [4]: 2%; Population Membrane Permeable-Phenotype (%) [4]: 12%; Population Mitochondria Different-Phenotype (%) [4]: 26%; Population Mitotic Cells (%) [4]: 73%; Population Normal (%) [4]: 97%; Population Pyknosed Nuclei (%) [4]: 26%; Population Tubulin-Different-Phenotype (%) [4]: 47%; Total Cell Count [4]: 258; Population Apoptotic (%) [9]: 29%; Population Fragmented Nuclei (%) [9]: 18%; Population Healthy Nuclei (%) [9]: 47%; Population Hoechst High Intensity Objects (%) [9]: 10%; Population Membrane Permeable-Phenotype (%) [9]: 6%; Population Mitochondria Different-Phenotype (%) [9]: 23%; Population Mitotic Cells (%) [9]: 70%; Population Normal (%) [9]: 89%; Population Pyknosed Nuclei (%) [9]: 34%; Population Tubulin-Different-Phenotype (%) [9]: 22%; Total Cell Count [9]: 530; Population Apoptotic (%) [10]: 5%; Population Fragmented Nuclei (%) [10]: 10%; Population Healthy Nuclei (%) [10]: 77%; Population Hoechst High Intensity Objects (%) [10]: 2%; Population Membrane Permeable-Phenotype (%) [10]: 8%; Population Mitochondria Different-Phenotype (%) [10]: 3%; Population Mitotic Cells (%) [10]: 94%; Population Normal (%) [10]: 97%; Population Pyknosed Nuclei (%) [10]: 11%; Population Tubulin-Different-Phenotype (%) [10]: 15%; Total Cell Count [10]: 488; Population Apoptotic (%) [11]: 49%; Population Fragmented Nuclei (%) [11]: 16%; Population Healthy Nuclei (%) [11]: 49%; Population Hoechst High Intensity Objects (%) [11]: 14%; Population Membrane Permeable-Phenotype (%) [11]: 7%; Population Mitochondria Different-Phenotype (%) [11]: 29%; Population Mitotic Cells (%) [11]: 50%; Population Normal (%) [11]: 85%; Population Pyknosed Nuclei (%) [11]: 33%; Population Tubulin-Different-Phenotype (%) [11]: 34%; Total Cell Count [11]: 261; Population Apoptotic (%) [12]: 65%; Population Healthy Nuclei (%) [12]: 75%; Population Hoechst High Intensity Objects (%) [12]: 2%; Population Membrane Permeable-Phenotype (%) [12]: 6%; Population Mitochondria Different-Phenotype (%) [12]: 19%; Population Mitotic Cells (%) [12]: 34%; Population Normal (%) [12]: 97%; Population Pyknosed Nuclei (%) [12]: 8%; Population Tubulin-Different-Phenotype (%) [12]: 36%; Total Cell Count [12]: 334

Question: What does the source list for Cc1cc(C)c(-n2ccn3nc(-c4cccnc4)cc23)cc1NC(=O)c1cc(C#N)cc(S(F)(F)(F)(F)F)c1 [BAY-826]?
Answer: Population Apoptotic (%) [5]: 30%; Population Fragmented Nuclei (%) [5]: 14% and 17%; Population Healthy Nuclei (%) [5]: 56% and 57%; Population Hoechst High Intensity Objects (%) [5]: 14% and 13%; Population Membrane Permeable-Phenotype (%) [5]: 36% and 23%; Population Mitochondria Different-Phenotype (%) [5]: 25% and 17%; Population Mitotic Cells (%) [5]: 69%; Population Normal (%) [5]: 85% and 86%; Population Pyknosed Nuclei (%) [5]: 28% and 24%; Population Tubulin-Different-Phenotype (%) [5]: 93% and 58%; Total Cell Count [5]: 624 and 510; Population Fragmented Nuclei (%) [6]: 4% and 6%; Population Healthy Nuclei (%) [6]: 75% and 83%; Population Hoechst High Intensity Objects (%) [6]: 3%; Population Membrane Permeable-Phenotype (%) [6]: 34% and 17%; Population Mitochondria Different-Phenotype (%) [6]: 32% and 19%; Population Mitotic Cells (%) [6]: 79% and 93%; Population Normal (%) [6]: 96%; Population Pyknosed Nuclei (%) [6]: 20% and 9%; Population Tubulin-Different-Phenotype (%) [6]: 98% and 82%; Total Cell Count [6]: 1184 and 1372; Population Apoptotic (%) [7]: 35% and 25%; Population Fragmented Nuclei (%) [7]: 12% and 11%; Population Healthy Nuclei (%) [7]: 66% and 76%; Population Hoechst High Intensity Objects (%) [7]: 12% and 7%; Population Membrane Permeable-Phenotype (%) [7]: 33% and 20%; Population Mitochondria Different-Phenotype (%) [7]: 28% and 16%; Population Mitotic Cells (%) [7]: 64% and 75%; Population Normal (%) [7]: 87% and 92%; Population Pyknosed Nuclei (%) [7]: 20% and 12%; Population Tubulin-Different-Phenotype (%) [7]: 95% and 76%; Total Cell Count [7]: 622 and 545; Population Apoptotic (%) [8]: 9% and 14%; Population Healthy Nuclei (%) [8]: 78% and 68%; Population Hoechst High Intensity Objects (%) [8]: 4%; Population Membrane Permeable-Phenotype (%) [8]: 22% and 17%; Population Mitotic Cells (%) [8]: 90% and 85%; Population Normal (%) [8]: 95%; Population Tubulin-Different-Phenotype (%) [8]: 87%; Total Cell Count [8]: 2013 and 1166
